Numbering of substitutions follows the chain as printed. Calls of active or inactive are those of the source. No cut-off for these calls is given here.

A word on the inhibition: it is the share of the control response that was lost under treatment.

In test [1] the target is T1, Bifunctional (p)ppGpp synthase/hydrolase RelA (Streptococcus dysgalactiae subsp. equisimilis) (UniProt Q54089).
T1 sequence (whole entry): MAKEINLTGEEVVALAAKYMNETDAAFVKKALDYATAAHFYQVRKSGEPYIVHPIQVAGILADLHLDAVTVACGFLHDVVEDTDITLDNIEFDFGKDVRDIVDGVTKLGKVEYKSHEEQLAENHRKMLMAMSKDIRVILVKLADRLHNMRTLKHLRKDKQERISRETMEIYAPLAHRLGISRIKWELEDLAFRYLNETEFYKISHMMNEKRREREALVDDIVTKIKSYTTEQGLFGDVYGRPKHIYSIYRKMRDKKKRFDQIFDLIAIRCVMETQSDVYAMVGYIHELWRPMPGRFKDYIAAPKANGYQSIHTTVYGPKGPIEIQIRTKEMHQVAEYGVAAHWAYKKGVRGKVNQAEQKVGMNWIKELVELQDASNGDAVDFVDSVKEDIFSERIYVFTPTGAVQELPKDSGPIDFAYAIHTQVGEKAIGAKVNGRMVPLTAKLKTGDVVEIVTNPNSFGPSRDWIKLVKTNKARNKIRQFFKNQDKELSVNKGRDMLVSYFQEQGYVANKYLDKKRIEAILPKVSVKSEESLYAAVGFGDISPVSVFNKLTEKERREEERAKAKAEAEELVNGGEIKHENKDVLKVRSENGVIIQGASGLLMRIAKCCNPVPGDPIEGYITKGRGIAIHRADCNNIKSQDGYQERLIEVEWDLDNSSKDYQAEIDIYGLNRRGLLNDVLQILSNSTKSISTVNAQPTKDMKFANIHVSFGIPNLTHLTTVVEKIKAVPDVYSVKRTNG
In words: Inhibition of synthetic activity of Streptococcus equisimilis RelA assessed as inhibition of (p)ppGpp accumulation at 5 to 10 mM after 5 mins.

For test [2], the target named is T2, GTP pyrophosphokinase (Escherichia coli K-12) (UniProt P0AG20).
T2 sequence (whole entry): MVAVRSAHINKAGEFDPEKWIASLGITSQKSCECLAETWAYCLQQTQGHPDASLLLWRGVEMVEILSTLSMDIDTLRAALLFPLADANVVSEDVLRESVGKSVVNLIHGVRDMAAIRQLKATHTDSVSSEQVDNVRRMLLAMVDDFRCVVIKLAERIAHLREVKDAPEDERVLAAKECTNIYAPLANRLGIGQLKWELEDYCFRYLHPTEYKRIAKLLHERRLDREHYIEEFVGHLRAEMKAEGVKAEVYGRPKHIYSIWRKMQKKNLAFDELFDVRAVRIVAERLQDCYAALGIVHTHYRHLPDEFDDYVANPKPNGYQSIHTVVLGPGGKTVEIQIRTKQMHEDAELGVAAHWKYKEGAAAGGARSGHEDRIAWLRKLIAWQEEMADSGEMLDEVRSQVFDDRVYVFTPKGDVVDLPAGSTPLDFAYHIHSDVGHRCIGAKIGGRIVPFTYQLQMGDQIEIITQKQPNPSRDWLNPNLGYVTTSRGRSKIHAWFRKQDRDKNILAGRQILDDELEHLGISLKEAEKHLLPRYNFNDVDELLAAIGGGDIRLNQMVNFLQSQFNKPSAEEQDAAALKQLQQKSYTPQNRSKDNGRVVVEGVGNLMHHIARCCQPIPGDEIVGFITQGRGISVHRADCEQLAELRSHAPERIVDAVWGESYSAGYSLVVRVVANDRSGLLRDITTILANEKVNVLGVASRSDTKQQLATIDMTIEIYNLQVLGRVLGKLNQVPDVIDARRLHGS
In words: Inhibition of synthetic activity of Escherichia coli RelA assessed as inhibition of (p)ppGpp accumulation at 5 to 10 mM after 60 mins.

Test [3] concerns the target T2, GTP pyrophosphokinase (Escherichia coli K-12). In words: Inhibition of synthetic activity of Escherichia coli RelA assessed as inhibition of (p)ppGpp accumulation at 0.1 to 0.5 mM after 60 mins.
Test [4] has the same target. In words: Inhibition of Escherichia coli RelA catalytic site at 5 mM in presence of increasing concentration of ATP. The method, boiled down:
(§1)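 The buffer was Tris–HCl pH 7.4 with DTT, MgCl2, KCl and (NH4)2SO4. Analogue was held at 5 mM while GTP or ATP was raised. Reactions ran 60 min at room temperature, were stopped with formic acid, and (p)ppGpp accumulation was the read-out.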

Test [5] shares this target. In words: Inhibition of Escherichia coli RelA catalytic site at 5 mM in presence of increasing concentration of GTP. The method, boiled down: as §1
The subject of test [6] is T3, GTP pyrophosphokinase (Escherichia coli K-12), P0AG20 [G251E].
T3 sequence (whole entry): T2 sequence (whole entry) with G251E
In words: Inhibition of Escherichia coli RelA G251E mutant dissociation from ribosome at 1 to 10 mM after 4 hrs by chemiluminescence assay. The method, boiled down:
(§2)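 Ribosomes were isolated through a 40% sucrose cushion from E. coli grown in LB at 37 °C. RelA plus ribosomes and analogue at 1–10 mM were centrifuged 4 h at 32,000 rpm, 4 °C, and split into soluble and ribosomal fractions. Ribosomal fractions were run on 12% SDS-PAGE, blotted to PVDF and probed with anti-His antibody (1:10,000).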

Test [7] addresses T1, Bifunctional (p)ppGpp synthase/hydrolase RelA (Streptococcus dysgalactiae subsp. equisimilis). In words: Inhibition of Streptococcus equisimilis RelA catalytic site at 5 mM in presence of increasing concentration of GTP.
Test [8] has the same target. In words: Inhibition of Streptococcus equisimilis RelA catalytic site at 5 mM in presence of increasing concentration of ATP.
Another test concerns Escherichia coli. In words: Inhibition of synthetic activity of Escherichia coli RelA C638F mutant at 1 to 10 mM. The procedure, abridged:
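Analogue was added at 1, 5 or 10 mM in duplicate lanes. The buffer was Tris–HCl pH 7.4 containing DTT, MgCl2, KCl and (NH4)2SO4. Reactions ran at room temperature and were stopped with formic acid.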

For test [9], the target named is T1, Bifunctional (p)ppGpp synthase/hydrolase RelA (Streptococcus dysgalactiae subsp. equisimilis). In words: Inhibition of synthetic activity of Streptococcus equisimilis RelA assessed as inhibition of (p)ppGpp accumulation at 0.5 mM after 5 mins.
Test [10] deals with T2, GTP pyrophosphokinase (Escherichia coli K-12). In words: Inhibition of Escherichia coli RelA dissociation from ribosome assessed as increase in bound protein at 1 to 10 mM after 4 hrs by chemiluminescence assay relative to control. The procedure, abridged:
as §2

For test [11] the target is unchanged. In words: Inhibition of Escherichia coli RelA dissociation from L11 mutated ribosome assessed as increase in bound protein at 1 to 10 mM after 4 hrs by chemiluminescence assay relative to control. The procedure, abridged:
as §2

For test [12] the target is unchanged. In words: Inhibition of synthetic activity of Escherichia coli RelA assessed as inhibition of (p)ppGpp accumulation at > 1 mM after 60 mins.

For `CC1(C)O[C@@H]2[C@H](O1)[C@@H](COP(=O)(O)CP(=O)(O)O)O[C@H]2n1cnc2c(=O)[nH]c(N)nc21`, the inhibition entry in [1] and in test [2] was “Active” in each case.

With `Nc1nc2c(ncn2[C@H]2C[C@H](OP(=O)(O)CP(=O)(O)O)[C@@H](COP(=O)(O)CP(=O)(O)O)O2)c(=O)[nH]1`, the inhibition result in [3], in [5], in [6], in test [7] and in test [11] was “inactive” each time. Also, the inhibition result (in [4]; in test [1]; in test [2]; in [8]; with Escherichia coli) was “Active” each time. For the same molecule, the inhibition in [9] and in [12] was over 50% each time. In test [10], the fold change (FC) amounted to 3.

For `Nc1nc2c(ncn2[C@H]2C[C@H](OP(=O)(O)CP(=O)(O)O)[C@@H](CO)O2)c(=O)[nH]1`, the inhibition result in [1] and in test [2] was “Active” throughout.

For `CC(C)C(=O)Nc1nc2c(ncn2[C@@H]2O[C@H](COP(=O)(O)CP(=O)(O)O)[C@@H](OP(=O)(O)CP(=O)(O)O)[C@H]2O)c(=O)[nH]1`, the inhibition result in test [1] and in [2] was “Active” throughout.

Turning to `Nc1nc2c(ncn2[C@@H]2O[C@H](COP(=O)(O)CP(=O)(O)O)[C@@H](O)[C@H]2O)c(=O)[nH]1`, the inhibition result in test [1] and in test [2] was “Active” each time.

On to `Nc1nc2c(ncn2[C@@H]2O[C@H](COP(=O)(O)CP(=O)(O)O)[C@@H](OP(=O)(O)CP(=O)(O)O)[C@H]2O)c(=O)[nH]1`, for which the inhibition entry in [1] and in [2] was “Active” in each case.

Consider `CC(C)C(=O)Nc1nc2c(ncn2[C@@H]2O[C@H](COP(=O)(O)CP(=O)(O)O)[C@@H](OP(=O)(O)CP(=O)(O)O)[C@H]2O[Si](C)(C)C(C)(C)C)c(=O)[nH]1`, for which the inhibition entry in [1] and in test [2] was “Active” each time.
